Columns and labels:
MCF7 [1] = assay: Induction of apoptosis in human MCF7 cells assessed as cell death at 1 uM after 24 hrs by TUNEL analysis (reference value: 6.12 +/- 1.61%); assay type: functional
MCF7 [2] = assay: Induction of apoptosis in human MCF7 cells assessed as cell death at 5 uM after 24 hrs by TUNEL analysis (reference value: 9.28 +/- 1.71%); assay type: functional
MCF7 [3] = assay: Induction of apoptosis in human MCF7 cells assessed as cell death at 10 uM after 24 hrs by TUNEL analysis (reference value: 9.82 +/- 2.62%); assay type: functional
MCF7 [4] = assay: Induction of apoptosis in human MCF7 cells assessed as cell death at 15 uM after 24 hrs by TUNEL analysis (reference value: 5.13 +/- 4.32%); assay type: functional
MCF7 [5] = assay: Induction of apoptosis in human MCF7 cells assessed as cell death at 20 uM after 24 hrs by TUNEL analysis (reference value: 9.56 +/- 1.38%); assay type: functional
MCF7 [6] = assay: Induction of apoptosis in human MCF7 cells assessed as cell death at 10 uM after 4 hrs by TUNEL analysis (reference value: 5.85 +/- 5.21%); assay type: functional
MCF7 [7] = assay: Induction of apoptosis in human MCF7 cells assessed as cell death at 10 uM after 12 hrs by TUNEL analysis (reference value: 6.02 +/- 0.85%); assay type: functional
MCF7 [8] = assay: Induction of apoptosis in human MCF7 cells assessed as cell death at 10 uM after 48 hrs by TUNEL analysis (reference value: 4.23 +/- 1.99%); assay type: functional
MCF7 [9] = assay: Cell cycle arrest in human MCF7 cells assessed as accumulation at subG1 phase at 15 uM after 4 hrs by propidium iodide staining-based flow cytometric analysis (reference value: 5.90 +/- 1.36%); assay type: functional
MCF7 [10] = assay: Cell cycle arrest in human MCF7 cells assessed as accumulation at subG1 phase at 15 uM after 12 hrs by propidium iodide staining-based flow cytometric analysis (reference value: 2.17 +/- 0.24%); assay type: functional
MCF7 [11] = assay: Cell cycle arrest in human MCF7 cells assessed as accumulation at subG1 phase at 15 uM after 24 hrs by propidium iodide staining-based flow cytometric analysis (reference value: 2.93 +/- 0.54%); assay type: functional
MCF7 [12] = assay: Cell cycle arrest in human MCF7 cells assessed as accumulation at G0/G1 phase at 15 uM after 4 hrs by propidium iodide staining-based flow cytometric analysis (reference value: 49.38 +/- 4.74%); assay type: functional
MCF7 [13] = assay: Cell cycle arrest in human MCF7 cells assessed as accumulation at G0/G1 phase at 15 uM after 12 hrs by propidium iodide staining-based flow cytometric analysis (reference value: 57.34 +/- 1.64%); assay type: functional
MCF7 [14] = assay: Cell cycle arrest in human MCF7 cells assessed as accumulation at G0/G1 phase at 15 uM after 24 hrs by propidium iodide staining-based flow cytometric analysis (reference value: 51.83 +/- 5.64%); assay type: functional
MCF7 [15] = assay: Cell cycle arrest in human MCF7 cells assessed as accumulation at S phase at 15 uM after 4 hrs by propidium iodide staining-based flow cytometric analysis (reference value: 19.09 +/- 4.54%); assay type: functional
MCF7 [16] = assay: Cell cycle arrest in human MCF7 cells assessed as accumulation at S phase at 15 uM after 12 hrs by propidium iodide staining-based flow cytometric analysis (reference value: 17.07 +/- 4.00%); assay type: functional
MCF7 [17] = assay: Cell cycle arrest in human MCF7 cells assessed as accumulation at S phase at 15 uM after 24 hrs by propidium iodide staining-based flow cytometric analysis (reference value: 12.39 +/- 1.54%); assay type: functional
MCF7 [18] = assay: Cell cycle arrest in human MCF7 cells assessed as accumulation at G2/M phase at 15 uM after 4 hrs by propidium iodide staining-based flow cytometric analysis (reference value: 21.60 +/- 5.37%); assay type: functional
MCF7 [19] = assay: Cell cycle arrest in human MCF7 cells assessed as accumulation at G2/M phase at 15 uM after 12 hrs by propidium iodide staining-based flow cytometric analysis (reference value: 22.11 +/- 3.86%); assay type: functional
MCF7 [20] = assay: Cell cycle arrest in human MCF7 cells assessed as accumulation at G2/M phase at 15 uM after 24 hrs by propidium iodide staining-based flow cytometric analysis (reference value: 32.37 +/- 7.73%); assay type: functional
MCF7 [21] = assay: Selectivity ratio of GI50 for human 184B5 cells to GI50 for human MCF7 cells
Procedure, shortened: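 Selectivity ratio is GI50 on non-tumoral 184B5 mammary cells divided by GI50 on MCF-7. Both come from the 72 h MTT assay. Ratio 3–6 means moderate selectivity, >6 high, and otherwise non-selective.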

CCRF-CEM = assay: Cytotoxicity against human CCRF-CEM cells after 72 hrs by MTT assay; assay type: functional; conditions: for CC50: read-out: LC50 (the source's name)
Procedure, shortened: (§1)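 MTT read-out after 72 h exposure at 37 °C in humidified 5% CO2, with five concentrations between 0.01 and 100. GI50 is 50% growth reduction versus untreated controls, TGI is complete growth inhibition, and LC50 is the concentration killing 50% of cells. Minimum three independent experiments.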

HT-29 = assay: Cytotoxicity against human HT-29 cells after 72 hrs by MTT assay; assay type: functional; conditions: HT-29, 72 h; for CC50: read-out: LC50 (the source's name); procedure, shortened: as §1
[22] = Cytotoxicity against human HTB-54 cells after 72 hrs by MTT assay; assay type: functional; conditions: HTB-54, 72 h; for CC50: read-out: LC50 (the source's name); procedure, shortened: as §1
MCF7 [23] = assay: Cytotoxicity against human MCF7 cells after 72 hrs by MTT assay; assay type: functional; conditions: MCF7, 72 h; procedure, shortened: as §1
[24] = Cytotoxicity against human 184B5 cells after 72 hrs by MTT assay; assay type: cell-based; conditions: for GI50 at 72 h: 184B5 cells; for LC50 / TGI: 184b5, 72 h; procedure, shortened: as §1
[25] = Cytotoxicity against human BEAS2B cells after 72 hrs by MTT assay; assay type: cell-based, BEAS-2B; conditions: for GI50 at 72 h: BEAS2B cells; for LC50 / TGI: beas-2b, 72 h; procedure, shortened: as §1
[26] = Permeability of the compound across human Caco2 cells; assay type: ADME, cell-based; conditions: Caco-2, read-out: permeability
MCF7 [27] = assay: Induction of apoptosis in human MCF7 cells assessed as cell death at 10 uM by TUNEL analysis; assay type: functional, cell-based; conditions: TDE = time-dependent effect
MCF7 [28] = assay: Induction of apoptosis in human MCF7 cells assessed as cell death at 5 uM after 24 hrs by TUNEL analysis relative to control; assay type: functional
MCF7 [29] = assay: Induction of apoptosis in human MCF7 cells assessed as cell death at 20 uM after 24 hrs by TUNEL analysis relative to control; assay type: functional

Row | Structure (SMILES) | Activity (MCF7 [1]) [%] | Activity (MCF7 [2]) [%] | Activity (MCF7 [3]) [%] | Activity (MCF7 [4]) [%] | Activity (MCF7 [5]) [%] | GI50 (CCRF-CEM) [µM] | TGI (CCRF-CEM) [µM] | CC50 (CCRF-CEM) [µM] | GI50 (HT-29) [µM] | TGI (HT-29) [µM] | CC50 (HT-29) [µM] | GI50 [22] [µM] | TGI [22] [µM] | CC50 [22] [µM] | GI50 (MCF7 [23]) [µM] | LC50 (MCF7 [23]) [µM] | TGI (MCF7 [23]) [µM] | GI50 at 72 h [24] [µM] | LC50 [24] [µM] | TGI [24] [µM] | also measured
1 | CC[C@@]1(O)C(=O)OCc2c1cc1n(c2=O)Cc2cc3ccccc3nc2-1 [CAMPTOTHECIN] | 17.42 | 13.42 | 18.67 | 21.21 | 17.59 |  |  |  |  |  |  |  |  |  |  |  |  |  |  |  | Activity (MCF7 [6]): 6.71%; Activity (MCF7 [7]): 11.36%; Activity (MCF7 [8]): 46.12%; Activity (MCF7 [9]): 5.39%; Activity (MCF7 [10]): 3.06%; Activity (MCF7 [11]): 3.05%; Activity (MCF7 [12]): 47.24%; Activity (MCF7 [13]): 59.5%; Activity (MCF7 [14]): 58.52%; Activity (MCF7 [15]): 18.36%; Activity (MCF7 [16]): 16.24%; Activity (MCF7 [17]): 15.27%; Activity (MCF7 [18]): 23.38%; Activity (MCF7 [19]): 20.21%; Activity (MCF7 [20]): 20.25%
2 | C[Se]c1nc([Se]C)c2ccccc2n1 |  |  |  |  |  | 31.2 | 54.9 | 78.5 | 7.46 | 33.8 | 76.8 | 26.6 | 84.2 | > 100 | 5.97 | > 100 | 50.7 | 71.5 | > 100 | > 100 | RatioGI50 (MCF7 [21]): 12
3 | CCCCCSc1nc(O)c2ccccc2n1 |  |  |  |  |  | 52.1 | 86 | > 100 | 74.6 | > 100 | > 100 | 30.4 | > 100 | > 100 | 7.82 | > 100 | 81.4 | > 100 | > 100 | > 100 | RatioGI50 (MCF7 [21]): >12; GI50 at 72 h [25]: 51.4 µM; LC50 [25]: > 100 µM; TGI [25]: > 100 µM
4 | CCCCC[Se]c1nc(NCc2ccccc2)c2ccccc2n1 | 3.84 | 14.37 | 30.13 | 24.88 | 30.95 | 34.5 | 72.5 | > 100 | 72.7 | > 100 | > 100 | 37.7 | 81.1 | > 100 | 0.05 | 99.4 | 47.1 | 70.9 | > 100 | > 100 | RatioGI50 (MCF7 [21]): 1418; Activity (MCF7 [6]): 8.11%; Activity (MCF7 [7]): 13.39%; Activity (MCF7 [8]): 14.91%; Activity (MCF7 [9]): 4.42%; Activity (MCF7 [10]): 2.13%; Activity (MCF7 [11]): 3.28%; Activity (MCF7 [12]): 46.24%; Activity (MCF7 [13]): 55.3%; Activity (MCF7 [14]): 46.97%; Activity (MCF7 [15]): 16.66%; Activity (MCF7 [16]): 17.01%; Activity (MCF7 [17]): 12.2%; Activity (MCF7 [18]): 28.5%; Activity (MCF7 [19]): 25.83%; Activity (MCF7 [20]): 34.79%; Papp [26]: 5.6 ×10⁻⁶ cm/s; GI50 at 72 h [25]: 44.1 µM; LC50 [25]: > 100 µM; TGI [25]: > 100 µM
5 | [SeH]c1nc([SeH])c2ccccc2n1 | 2.76 | 16.32 | 27.29 | 76.82 | 87.55 | 2.99 | 6.01 | 9.03 | 8.98 | 45.2 | 87.9 | 5.98 | 65.9 | > 100 | 2.92 | > 100 | 22.9 | 0.49 | 6.63 | 2.5 | Activity (MCF7 [6]): 6.01%; Activity (MCF7 [7]): 12.26%; Activity (MCF7 [8]): 58.31%; Activity (MCF7 [27]): tde; fold change (FC) (MCF7 [28]): 1.7; fold change (FC) (MCF7 [29]): 9; Activity (MCF7 [9]): 3.98%; Activity (MCF7 [10]): 2.37%; Activity (MCF7 [11]): 3.46%; Activity (MCF7 [12]): 52.09%; Activity (MCF7 [13]): 56.21%; Activity (MCF7 [14]): 47.77%; Activity (MCF7 [15]): 23.29%; Activity (MCF7 [16]): 18.36%; Activity (MCF7 [17]): 15.75%; Activity (MCF7 [18]): 21.21%; Activity (MCF7 [19]): 25.63%; Activity (MCF7 [20]): 34.67%; Papp [26]: 4.67 ×10⁻⁶ cm/s
6 | CSc1ccc(CNc2nc(SC)nc3ncccc23)cc1 | 3.4 | 13.7 | 25.95 | 23.95 | 22.63 | 5.35 | 16.8 | 59 | 4.32 | 7.03 | 8.75 | 3.28 | 14.8 | 63.6 | 0.05 | 9.13 | 4.37 | 0.19 | 5.64 | 1.14 | Activity (MCF7 [6]): 5.26%; Activity (MCF7 [7]): 11.51%; Activity (MCF7 [8]): 11.66%; Activity (MCF7 [9]): 3.88%; Activity (MCF7 [10]): 2.24%; Activity (MCF7 [11]): 2.97%; Activity (MCF7 [12]): 50.42%; Activity (MCF7 [13]): 55.42%; Activity (MCF7 [14]): 52.91%; Activity (MCF7 [15]): 18.02%; Activity (MCF7 [16]): 19.35%; Activity (MCF7 [17]): 11.04%; Activity (MCF7 [18]): 23.88%; Activity (MCF7 [19]): 22.99%; Activity (MCF7 [20]): 30.2%; Papp [26]: 4.4 ×10⁻⁶ cm/s; GI50 at 72 h [25]: 0.6 µM; LC50 [25]: 8.47 µM; TGI [25]: 3.77 µM
